# Activity calls are given as the source filed them. No cut-off for these calls is given here.
# Legend:
# [1] = Growth inhibition of human Hs 578T cells; type: functional
# Summary of the method: (§1)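 Tested in the NCI 60-cell-line screen using the standard NCI protocol, with concentrations up to 10^-4 M. Growth inhibition is reported as GI50 (M), taken from the NCI mean graphs.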
# [2] = test system: SK-MEL-2; assay: Growth inhibition of human SK-MEL-2 cells; type: functional
# Summary of the method: (§2)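 Run in the NCI 60-cell-line screen under the standard NCI protocol. Cells were tested at concentrations up to 10^-4 M. Potency was expressed as GI50 (M), taken from the NCI mean-graph data.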
# [3] = test system: HCT-116; assay: Growth inhibition of human HCT116 cells; type: functional; summary of the method: as §1
# [4] = test system: NCI-H23; assay: Growth inhibition of human NCI-H23 cells; type: functional; summary of the method: as §1
# [5] = test system: HCC 2998; assay: Growth inhibition of human HCC2998 cells; type: functional; summary of the method: as §1
# [6] = test system: MDA-N; assay: Growth inhibition of human MDA-N cells; type: functional; summary of the method: as §1
# [7] = test system: MDA-MB-231; assay: Growth inhibition of human MDA-MB-231 cells; type: functional; summary of the method: as §1
# [8] = test system: Escherichia coli; assay: Antimicrobial activity against Escherichia coli at 100 ug/ml; type: functional, organism-based
# [9] = test system: TK-10; assay: Growth inhibition of human TK10 cells; type: functional; summary of the method: as §2
# [10] = test system: UO-31; assay: Growth inhibition of human UO31 cells; type: functional; summary of the method: as §2
# [11] = test system: LOX IMVI; assay: Growth inhibition of human LOXIMVI cells; type: functional; summary of the method: as §1
# [12] = test system: NCI-H226; assay: Growth inhibition of human NCI-H226 cells; type: functional; summary of the method: as §1
# [13] = test system: MCF7; assay: Growth inhibition of human MCF7 cells; type: functional; summary of the method: as §1
# [14] = test system: M14; assay: Growth inhibition of human M14 cells; type: functional; summary of the method: as §1
# [15] = test system: OVCAR-3; assay: Growth inhibition of human OVCAR-3 cells; type: functional; summary of the method: as §1
# [16] = test system: SK-OV-3; assay: Growth inhibition of human SKOV3 cells; type: functional; summary of the method: as §2
# [17] = test system: UACC-62; assay: Growth inhibition of human UACC62 cells; type: functional; summary of the method: as §2
# [18] = test system: SN12C; assay: Growth inhibition of human SN12C cells; type: functional; summary of the method: as §2
# [19] = test system: T47D; assay: Growth inhibition of human T47D cells; type: functional; summary of the method: as §2
# [20] = test system: Staphylococcus aureus; assay: Antimicrobial activity against Staphylococcus aureus at 100 ug/ml; type: functional, organism-based
# [21] = test system: SW-620; assay: Growth inhibition of human SW620 cells; type: functional; summary of the method: as §2
# [22] = test system: NCI-H322M; assay: Growth inhibition of human NCI-H322M cells; type: functional; summary of the method: as §1
# [23] = test system: SNB-19; assay: Growth inhibition of human SNB19 cells; type: functional; summary of the method: as §2
# [24] = test system: A549; assay: Growth inhibition of human A549 cells; type: functional
# [25] = test system: MDA-MB-435; assay: Growth inhibition of human MDA-MB-435 cells; type: functional; summary of the method: as §1
# [26] = test system: SK-MEL-5; assay: Growth inhibition of human SK-MEL-5 cells; type: functional; summary of the method: as §2
# [27] = test system: NCI-H522; assay: Growth inhibition of human NCI-H522 cells; type: functional; summary of the method: as §1
# [28] = test system: MOLT-4; assay: Growth inhibition of human MOLT4 cells; type: functional; summary of the method: as §1
# [29] = test system: SF-295; assay: Growth inhibition of human SF295 cells; type: functional; summary of the method: as §2
# [30] = test system: A498; assay: Growth inhibition of human A498 cells; type: functional; summary of the method: as §1
# [31] = test system: NCI-H460; assay: Growth inhibition of human NCI-H460 cells; type: functional; summary of the method: as §1
# [32] = test system: SK-MEL-28; assay: Growth inhibition of human SK-MEL-28 cells; type: functional; summary of the method: as §2
# [33] = read-out: pLC50 (the source's name) (converted)
structure (smiles),measurement,setting,value
COc1cccc(/C=C/[C@H]2O[C@@H](C)[C@H](O)[C@@H]2O)c1CO [VARITRIOL],GI50,[1],> 100 µM
same,CC50,[1]; [33],> 100 µM
same,TGI,[1]; read-out: pTGI,> 100 µM
same,GI50,[2],> 100 µM
same,CC50,[2]; [33],> 100 µM
same,TGI,[2]; read-out: pTGI,> 100 µM
same,GI50,[3],> 100 µM
same,CC50,[3]; [33],> 100 µM
same,TGI,[3]; read-out: pTGI,> 100 µM
same,GI50,[4],> 100 µM
same,CC50,[4]; [33],> 100 µM
same,TGI,[4]; read-out: pTGI,> 100 µM
same,GI50,[5],> 100 µM
same,CC50,[5]; [33],> 100 µM
same,TGI,[5]; read-out: pTGI,> 100 µM
same,GI50,[6],> 100 µM
same,CC50,[6]; [33],> 100 µM
same,TGI,[6]; read-out: pTGI,> 100 µM
same,GI50,[7],> 100 µM
same,CC50,[7]; [33],> 100 µM
same,TGI,[7]; read-out: pTGI,> 100 µM
same,Activity,[8],inactive
same,GI50,[9],> 100 µM
same,CC50,[9]; [33],> 100 µM
same,TGI,[9]; read-out: pTGI,> 100 µM
same,GI50,[10],> 100 µM
same,CC50,[10]; [33],> 100 µM
same,TGI,[10]; read-out: pTGI,> 100 µM
same,GI50,[11],> 100 µM
same,CC50,[11]; [33],> 100 µM
same,TGI,[11]; read-out: pTGI,> 100 µM
same,GI50,[12],> 100 µM
same,CC50,[12]; [33],> 100 µM
same,TGI,[12]; read-out: pTGI,> 100 µM
same,GI50,[13],> 100 µM
same,CC50,[13]; [33],> 100 µM
same,TGI,[13]; read-out: pTGI,> 100 µM
same,GI50,[14],> 100 µM
same,CC50,[14]; [33],> 100 µM
same,TGI,[14]; read-out: pTGI,> 100 µM
same,GI50,[15],> 100 µM
same,CC50,[15]; [33],> 100 µM
same,TGI,[15]; read-out: pTGI,> 100 µM
same,GI50,[16],> 100 µM
same,CC50,[16]; [33],> 100 µM
same,TGI,[16]; read-out: pTGI,> 100 µM
same,GI50,[17],> 100 µM
same,CC50,[17]; [33],> 100 µM
same,TGI,[17]; read-out: pTGI,> 100 µM
same,GI50,[18],> 100 µM
same,CC50,[18]; [33],> 100 µM
same,TGI,[18]; read-out: pTGI,> 100 µM
same,GI50,[19],0.209 µM
same,CC50,[19]; [33],> 100 µM
same,TGI,[19]; read-out: pTGI (converted),1.05 µM
same,Activity,[20],inactive
same,GI50,[21],> 100 µM
same,CC50,[21]; [33],> 100 µM
same,TGI,[21]; read-out: pTGI,> 100 µM
same,GI50,[22],> 100 µM
same,CC50,[22]; [33],> 100 µM
same,TGI,[22]; read-out: pTGI,> 100 µM
same,GI50,[23],91.2 µM
same,CC50,[23]; [33],> 100 µM
same,TGI,[23]; read-out: pTGI,> 100 µM
same,GI50,[24],> 100 µM
same,CC50,[24]; [33],> 100 µM
same,TGI,[24]; read-out: pTGI,> 100 µM
same,GI50,[25],> 100 µM
same,CC50,[25]; [33],> 100 µM
same,TGI,[25]; read-out: pTGI,> 100 µM
same,GI50,[26],> 100 µM
same,CC50,[26]; [33],> 100 µM
same,TGI,[26]; read-out: pTGI,> 100 µM
same,GI50,[27],> 100 µM
same,CC50,[27]; [33],> 100 µM
same,TGI,[27]; read-out: pTGI,> 100 µM
same,GI50,[28],> 100 µM
same,CC50,[28]; [33],> 100 µM
same,TGI,[28]; read-out: pTGI,> 100 µM
same,GI50,[29],> 100 µM
same,CC50,[29]; [33],> 100 µM
same,TGI,[29]; read-out: pTGI,> 100 µM
same,GI50,[30],> 100 µM
same,CC50,[30]; [33],> 100 µM
same,TGI,[30]; read-out: pTGI,> 100 µM
same,GI50,[31],> 100 µM
same,CC50,[31]; [33],> 100 µM
same,TGI,[31]; read-out: pTGI,> 100 µM
same,GI50,[32],> 100 µM
same,CC50,[32]; [33],> 100 µM
same,TGI,[32]; read-out: pTGI,> 100 µM

# Source: ChEMBL document CHEMBL1148105, “Bioactive metabolites from a marine-derived strain of the fungus Emericella variecolor” (2002)
